Results: ChEMBL document CHEMBL1649253, “New approach for drug susceptibility testing: monitoring the stress response of mycobacteria” (2009)
Values after ≈ are worked out from the molar mass of the structure shown.

Assays:
[1] = test system: Mycobacterium tuberculosis; assay: Antibacterial activity against Mycobacterium tuberculosis H37Ra by 7H9 broth dilution method; type: functional
[2] = test system: Mycobacterium tuberculosis; assay: Antibacterial activity against Mycobacterium tuberculosis H37Ra by broth microdilution method; type: functional
How it was run: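 Broth microdilution in supplemented 7H9 (complete) medium with twofold drug dilutions. Inoculum 10^6 CFU/ml from cultures grown at 37°C to mid- or late-log phase. Incubated 21 days at 37°C, then turbidity inspected by eye against drug-free controls. MIC is the lowest concentration with no visible growth.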

[3] = test system: Mycobacterium tuberculosis; assay: Antibacterial activity against Mycobacterium tuberculosis H37Ra by 7H10 agar plate method; type: functional
[4] = test system: Mycobacterium tuberculosis; assay: Antibacterial activity against Mycobacterium tuberculosis H37Ra by BACTEC MGIT 960 method; type: functional
[5] = test system: Mycobacterium tuberculosis; assay: Antibacterial activity against Mycobacterium tuberculosis H37Ra by 7H11 agar plate method
[6] = test system: Mycobacterium tuberculosis; assay: Antibacterial activity against Mycobacterium tuberculosis H37Ra by BACTEC method; type: functional

SMILES | MIC [1] [µg/mL] | MIC [2] [µg/mL] | MIC [3] [µg/mL] | MIC [4] [µg/mL] | MIC [5] [µg/mL] | MIC [6] [µg/mL]
CC[C@@H](CO)NCCN[C@@H](CC)CO [ETHAMBUTOL] | 2 (≈ 9.79 µM) | 5 (≈ 24.5 µM) | 5 (≈ 24.5 µM) | – | – | –
NC(=O)c1cnccn1 [PYRAZINAMIDE] | – | 50 (≈ 406 µM) | – | 20 (≈ 162 µM) | 50 (≈ 406 µM) | –
CO[C@H]1/C=C/O[C@@]2(C)Oc3c(C)c(O)c4c(O)c(c(/C=N/N5CCN(C)CC5)c(O)c4c3C2=O)NC(=O)/C(C)=C\C=C\[C@H](C)[C@H](O)[C@@H](C)[C@@H](O)[C@@H](C)[C@H](OC(C)=O)[C@@H]1C [RIFAMPIN] | 0.125 (≈ 0.152 µM) | 0.2 (≈ 0.243 µM) | 0.2 (≈ 0.243 µM) | – | – | 0.25 (≈ 0.304 µM)
NNC(=O)c1ccncc1 [ISONIAZID] | 0.25 (≈ 1.82 µM) | 0.2 (≈ 1.46 µM) | 0.2 (≈ 1.46 µM) | – | – | 0.03 (≈ 0.219 µM)
